Data on 14 compounds can be found in ChEMBL document CHEMBL1177885, “Synthesis and biological activity of 2-(trifluoromethyl)-1H-benzimidazole derivatives against some protozoa and Trichinella spiralis” (Eur J Med Chem, 2010).

Broadly, the IC50 is the concentration needed to halve the response being measured.

The test system of assay [1] is Trichomonas vaginalis. The assay can be described thus: Antiprotozoal activity against Trichomonas vaginalis G3 after 48 hrs. As to conditions: G3, 48 h. Format: functional, organism-based. The method, boiled down: (§1)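 Trophozoites were grown in modified TYI-S-33 with 10% calf serum, with bovine bile added for Giardia. 5 × 10⁴ trophozoites (Giardia, Trichomonas) or 6 × 10³ (Entamoeba) were exposed to increasing concentrations for 48 h at 37 °C, with DMSO as negative control. Cells were washed, regrown 48 h drug-free, and counted. IC50 was by Probit analysis, in triplicate, repeated at least twice.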

In assay [2] the test system is Trichinella spiralis. Kind of assay: Antitrichinellosis activity against Trichinella spiralis ML assessed as reduction of parasites viability at 1.8 uM after 3 days by MTT assay. Format: functional. The method, boiled down: (§2)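 1000 muscle larvae per well in RPMI 1640 were exposed to 0.18, 0.37 or 1.80 compound for 3 days at 37 °C in humid 5% CO2, with medium and compound renewed daily. Viability was read by MTT colorimetry as percent reduction of metabolic activity.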
In general terms: Formazan colour is commonly taken as a measure of viable cells.

The test system of assay [3] is Trichinella spiralis. The assay can be described thus: Antitrichinellosis activity against Trichinella spiralis ML assessed as reduction of parasites viability at 0.18 uM after 3 days by MTT assay. The assay is classed as functional. The gist of the method: as §2
In assay [4] the test system is Trichinella spiralis. Kind of assay: Antitrichinellosis activity against Trichinella spiralis ML assessed as reduction of parasites viability at 0 37 uM after 3 days by MTT assay. Format: functional. The method, boiled down:
as §2

For assay [5], the system named is Leishmania mexicana. Kind of assay: Antileishmanial activity against Leishmania mexicana MHOM/MX92/UAY68 after 48 hrs. Format: functional, organism-based. Conditions: MHOM/MX92/UAY68, 48 h. The method, boiled down:
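Promastigotes at 2 × 10⁴/mL in RPMI 1640 with 10% FBS, 26 °C, were exposed to 0.1, 0.5, 1.5, 10 and 20 (final) of compound, with DMSO as negative control. Each concentration was run in triplicate. Parasites were fixed in 0.14 M NaCl/3.7% formaldehyde and counted in a Neubauer chamber.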

Assay [6] deals with Giardia intestinalis. Kind of assay: Antiprotozoal activity against Giardia intestinalis IMSS:0989:1 after 48 hrs. The assay is classed as functional, organism-based. As to conditions: Giardia duodenalis, IMSS:0989:1, 48 h. The gist of the method: as §1
Assay [7] concerns Entamoeba histolytica. The assay can be described thus: Antiprotozoal activity against Entamoeba histolytica HM-1:IMSS after 48 hrs. The assay is classed as functional, organism-based. The gist of the method:
as §1

Assay [8] concerns Trichinella spiralis. The assay can be described thus: Antitrichinellosis activity against adult phase of Trichinella spiralis ML infected in mouse assessed as reduction of parasites level at 50 mg/kg administered 3 days after postinfection measured after 6 days relative to control. Format: functional. More on the design: scale not given: the % may be the effect or the level left. The gist of the method: (§3)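 Groups of six mice were infected with 800 muscle larvae and given a single dose on day 3 post-infection. Mice were killed on day 6 post-infection and intestinal adults recovered. Read-out was percent adult load reduction.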

For assay [9], the system named is Trichinella spiralis. Kind of assay: Antitrichinellosis activity against muscle larvae pahse of Trichinella spiralis ML larvae infected in mouse assessed as reduction of parasites level at 75 mg/kg administered for 7 consecutive days from day 28 postinfection measured on day 7 relative to control. The assay is classed as functional. Details: scale not given: the % may be the effect or the level left. The method, boiled down:
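Groups of 10 mice were infected with 800 muscle larvae and treated at 75 mg/Kg from day 28 post-infection for 7 consecutive days. Mice were killed 7 days after treatment and muscle larvae recovered. Read-out was percent larval load reduction.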

Assay [10] concerns Trichinella spiralis. The assay can be described thus: Antitrichinellosis activity against adult phase of Trichinella spiralis ML infected in mouse assessed as reduction of parasites level at 75 mg/kg administered 3 days after postinfection measured after 6 days relative to control. Format: functional. More on the design: scale not given: the % may be the effect or the level left. The method, boiled down: as §3

Each structure is given as a SMILES string. Calls of active or inactive are those of the source. The rule behind the calls is not given here.

As to `Cn1c(C(F)(F)F)nc2cc(Cl)ccc21`, the IC50 in assay [1] is 238 nM. Further, in [2], the Activity came out at 39%.

Consider `Cn1c(C(F)(F)F)nc2ccc(Oc3cccc(Cl)c3Cl)cc21`, for which the results for the Activity in assay [3], in assay [4] and in assay [2] were 44%, 48% and 67%, respectively. For the same compound, the IC50 came out at 4100 nM in assay [5], 110 nM in assay [1], 63 nM in assay [6] and 19 nM in assay [7].

Take `FC(F)(F)c1nc2cc(Oc3cccc(Cl)c3Cl)ccc2[nH]1`: the Activity in assay [3] came to 20%; in assay [4], 24%; in [2], 29%. The IC50 in assay [1] turned out to be 535 nM; in assay [6], 54 nM; in assay [7], 18 nM.

`Cn1c(C(F)(F)F)nc2cc(Cl)c(Oc3cccc4ccccc34)cc21`: the Activity in assay [3] stood at 6%; in [4], 14%; in assay [2] it was 18%. In addition, the IC50 in [5] is 50100 nM; in assay [1], 451 nM; in assay [6], 12 nM; in [7], 17 nM.

For `CSc1nc2cc(Oc3cccc4ccccc34)c(Cl)cc2[nH]1`, the Activity in assay [8] is 28%; in assay [9], 24%.

Regarding `FC(F)(F)c1nc2cc(Cl)c(Cl)cc2[nH]1`, the concentration for half-maximal inhibition (IC50) in assay [5] is 20800 nM; in assay [1], 235 nM. Besides, the Activity in assay [2] is given as 19%.

As for `CSc1nc2cc(Cl)c(Oc3cccc(Cl)c3Cl)cc2[nH]1` [TRICLABENDAZOLE], the Activity in assay [10] was 7%; in [8], 41%; in assay [9] it was 25%.

In the case of `CCCSc1ccc2[nH]c(NC(=O)OC)nc2c1` [ALBENDAZOLE], the Activity in assay [3] is 58.6%; in [10], 73%; in assay [4], 61.9%; in assay [8] it was 62%; in [2], 67%; in assay [9] it was 63%.

Turning to `N=C(N)c1ccc(OCCCCCOc2ccc(C(=N)N)cc2)cc1` [PENTAMIDINE], the 50% inhibitory concentration (IC50) in assay [5] was 2420 nM.

Take `Cn1c(C(F)(F)F)nc2cc(Oc3cccc(Cl)c3Cl)ccc21`: the Activity in assay [3] came out at 54%; in assay [10], 58%; in assay [4] it was 62%; in assay [2] it was 80%; in assay [9] it was 46%. The IC50 came to 24000 nM in assay [5], 16 nM in assay [1], 30 nM in assay [6] and 9 nM in [7].

On to `FC(F)(F)c1nc2cc(Oc3cccc(Cl)c3Cl)c(Cl)cc2[nH]1`, for which the IC50 in assay [6] is 31 nM; in [7], 20 nM.

For the compound `Cc1ncc([N+](=O)[O-])n1CCO` [METRONIDAZOLE], the IC50 in assay [1] worked out at 216 nM.

Regarding `Cn1c(C(F)(F)F)nc2cc(Oc3cccc4ccccc34)c(Cl)cc21`, the Activity in assay [3] is reported as 15%; in assay [10], 36%; in assay [4] it was 29%; in [2], 63%; in [9], 64%. The IC50 was determined as 65200 nM in assay [5], 970 nM in [1], 23 nM in [6] and 38 nM in assay [7]. Also, the outcome in assay [8] was inactive.

With `FC(F)(F)c1nc2cc(Oc3cccc4ccccc34)c(Cl)cc2[nH]1`, the Activity in [3] came out at 43%; in assay [10], 80%; in assay [4] it was 50%; in assay [8], 69%; in assay [2], 65%; in assay [9], 40%. For the same compound, the IC50 in assay [5] came out at 13800 nM; in assay [1] it was 86 nM; in assay [6], 5 nM; in assay [7], 19 nM.
